Published values of several laboratories.
Protocols differ between the studies behind these lines.
Target: MAP kinase-interacting serine/threonine-protein kinase 1 (MKNK1, Homo sapiens, UniProt Q9BUB5)

O=C1NC(=O)c2cc(Nc3ccc(F)cc3)c(Nc3ccc(F)cc3)cc21  remaining signal (cell-free assay; 0.5 µM): 103%
Cc1sc(C(=O)NC2COC2)cc1-n1cc(NC(=O)Nc2c(F)cccc2Cl)cn1  remaining activity (enzyme activity, inhibitor; 10 µM): 94.2%
Cc1nccc(COC(=O)N2C[C@@H]3[C@@H](CNC(=O)c4ccc5[nH]nnc5c4)[C@@H]3C2)n1  remaining binding (cell-free assay, competition with immobilised ligand; 1 µM): 91%
Nc1nc(NC2CCCCC2)sc1C(=O)c1ccccc1  remaining activity (enzyme activity, inhibitor; 10 µM): 105%
Nc1ncnc2occ(-c3ccc(NC(=O)Nc4cc(C(F)(F)F)ccc4F)cc3)c12  remaining signal (cell-free assay, inhibitor; 20 µM): 0%
COc1ccc2c(c1)O[C@H](c1ccc(OC)c(OC)c1)C[C@@H]2NC(=O)C1(c2ccc3c(c2)OC(F)(F)O3)CC1  remaining binding (cell-free assay, competition with immobilised ligand; 1 µM): 81%
Oc1cccc(-c2nc(N3CCOCC3)c3oc4ncccc4c3n2)c1  remaining activity (enzyme activity, inhibitor; 10 µM): 97%
CCCCN(CCCC)C(=O)CN1C[C@H](c2cc(OC)c3c(c2)OCO3)[C@@H](C(=O)O)[C@@H]1CC(C)(C)CCC  remaining binding (cell-free assay, competition with immobilised ligand; 1 µM): 93.3%
CC[C@H](CO)Nc1nc(NCc2ccccc2)c2ncn(C(C)C)c2n1  remaining signal (cell-free assay; 0.5 µM): 96.4%
CCC(=O)N[C@@H]1CC[C@H](C(=O)N(C)c2ccc(-c3nc4ccccc4o3)cc2)C1  remaining binding (cell-free assay, competition with immobilised ligand; 1 µM): 95%
CN(c1ncccc1CNc1nc(Nc2ccc3c(c2)CC(=O)N3)ncc1C(F)(F)F)S(C)(=O)=O  inhibition (enzyme activity, inhibitor; 1 µM): 3.8%
N#CCCc1ccc2c(c1)-c1[nH]c3ccc([N+](=O)[O-])cc3c1CC(=O)N2  remaining signal (cell-free assay; 0.5 µM): 66.7%
O=C(Nc1cnn(-c2csc(C(=O)NC3COC3)c2)c1)Nc1c(F)cccc1Cl  remaining activity (enzyme activity, inhibitor; 5 µM): 103%
CC(C)(C)c1nc2c(s1)c1nc(N)ncc1c1ccc(NS(=O)(=O)c3c(F)cccc3F)c(F)c12  remaining activity (enzyme activity, inhibitor, radiometric; 1 µM): 117%
CNC(=O)c1ccc(Nc2ncc(C(F)(F)F)c(NCc3nccnc3N(C)S(C)(=O)=O)n2)cc1  remaining binding (cell-free assay, competition with immobilised ligand; 0.1 µM): 83%
O=C(CSc1nc2nccnc2c(=O)n1CCc1ccccc1)Nc1nccs1  inhibition (enzyme activity, inhibitor; 10 µM): 1%
CNC(=O)c1cc(Oc2ccc(NC(=O)Nc3ccc(Cl)c(C(F)(F)F)c3)cc2)ccn1  remaining signal (cell-free assay; 0.5 µM): 75.1%
FC(F)(F)Oc1cccc(-c2cnc3ccc(-c4ccncc4)nn23)c1  activity vs control (enzyme activity, inhibitor, radiometric; 1 µM): 75%
O=C(Nc1ccc(Oc2ccc(F)cc2)cc1)N1CCc2ncccc2[C@H]1c1ccc(F)cc1  remaining binding (cell-free assay, competition with immobilised ligand; 1 µM): 95%
COc1cc(Nc2cnc(C#N)c(O[C@H](C)CN(C)C)n2)ncc1-c1cnn(C)c1  remaining activity (enzyme activity, inhibitor, radiometric; 10 µM): 90%
O=C(O)[C@H]1[C@H](Cn2nnc3ccccc3c2=O)CC[C@@H]1C(=O)c1ccc(OCCC2CCOCC2)cc1  remaining binding (cell-free assay, competition with immobilised ligand; 1 µM): 96%
COc1cc2ncnc(Nc3ccc(Oc4ccccc4)c(C)c3C)c2cc1OC  inhibition (enzyme activity, inhibitor; 1 µM): -6%
